The list is not random: actives were taken first. Their share in the collection is about 2.4%.
DNMT1 inh: inhibitors of human DNMT1 | DNMT1 molecular beacon, Hinp1I cleavage, fluorescence | inhibition (reported as % activation of signal), % at 10 µM | hit rate 0.83% among 360,000; in the data active = inhibition above about 50%
STEP block: blocks human striatal-enriched tyrosine phosphatase; hit rate 0.25% among 360,000; P54829; recombinant STEP, OMFP fluorogenic substrate, fluorescence; AID 588621; inhibition, % at 20 µM;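 active = inhibition at 20 µM, scaled per plate between control wells, above about 37%, limit read from the data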;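 also: 0% = DMSO with enzyme and substrate and 100% = substrate only without enzyme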
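System: isolated STEP enzyme; schedule: 20 min enzyme reaction at room temperature, protected from light; medium: Bis-Tris buffer pH 6.0, 2.5 mM DTT, 0.005% Tween 20; signal: fluorescence, 480/540 nm; dosing: single compound dose of 20 µM, 1% DMSO final; also added: OMFP substrate, 25 µM final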
SUMO1 PPI mod: SUMO1-SIM interaction modulation. P63165. SUMO1 binding to a labelled peptide, TR-FRET, 1 h. inhibition, % at 20 µM. hit rate 0.33% among 360,000. AID 602429; in the data active = inhibition above about 37%
Target sequence (P63165 whole entry, looked up): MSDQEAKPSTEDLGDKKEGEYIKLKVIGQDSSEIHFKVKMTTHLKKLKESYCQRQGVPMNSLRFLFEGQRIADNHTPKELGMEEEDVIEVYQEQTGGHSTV
Scp1 inh: inhibitors of human Scp-1 phosphatase | AID 493091 | inhibition, % at 20 µM | hit rate 0.88% among 340,000 | Recombinant Scp1, phosphopeptide, malachite green phosphate absorbance;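 active = inhibition above about 50% at 20 µM, limit read from the data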;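 also: plate controls were DMSO wells with enzyme for no effect and wells lacking enzyme for full effect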
Target sequence (Q9GZU7 76-261 limits assumed): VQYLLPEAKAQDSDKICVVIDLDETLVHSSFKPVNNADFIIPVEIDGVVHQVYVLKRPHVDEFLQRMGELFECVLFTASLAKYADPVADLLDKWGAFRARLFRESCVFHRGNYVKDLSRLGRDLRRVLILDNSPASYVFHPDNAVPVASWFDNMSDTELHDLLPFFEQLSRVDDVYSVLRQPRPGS
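Test system – truncated SCP-1 phosphatase (76-261aa) · Reagent – Phosphorylated 17-residue peptide substrate · Incubation – 45 min room-temperature reaction, 5 min colour, 30 min stabiliser · Detection – colorimetric phosphate reagent with accelerator and stabiliser, absorbance at 630 nm · Measure – % inhibition at 20 µM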
LMPTP block: blocks human LMPTP phosphatase | P24666 | recombinant LMPTP-A, OMFP fluorogenic substrate, fluorescence intensity | inhibition, % at 20 µM | hit rate 0.22% among 360,000 | AID 651560;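 active = compounds that cut the enzyme signal by at least half of the control window in the single-dose screen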;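 also: plate controls were DMSO wells with enzyme plus substrate for no effect and substrate without enzyme for full effect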
Target sequence (P24666 whole entry, looked up): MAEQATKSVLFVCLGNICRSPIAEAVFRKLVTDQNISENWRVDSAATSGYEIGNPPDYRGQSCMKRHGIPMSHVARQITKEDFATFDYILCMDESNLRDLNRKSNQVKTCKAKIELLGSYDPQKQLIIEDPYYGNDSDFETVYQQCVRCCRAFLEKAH
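Assay system: LMPTP-A phosphatase enzyme | Input: 0.625 nM enzyme | Also added: Fluorogenic phosphatase substrate OMFP at 400 µM final | Compound dosing: One test concentration per compound, 20 µM, with 3% DMSO overall | Schedule: 50 min enzyme reaction at room temperature, protected from light | Signal: Fluorescence intensity | Benchmarks: no-enzyme and uninhibited controls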
NadD inh: inhibitors of Staphylococcus aureus NadD; inhibition, % at 20 µM; hit rate 0.78% among 360,000; purified NadD enzyme, colorimetric absorbance read-out; in the data active = inhibition above about 26%
NadD conf: confirmation of Staphylococcus aureus NadD inhibitors. shares compounds with NadD inh. purified S. aureus NadD, colorimetric enzyme assay. inhibition, % at 20 µM. hit rate 13% among 2,000. AID 624309; in the data active = inhibition mostly above about 42%, no sharp cut-off; inactive = mostly below about 42%
* hit, by the source's call; . = no result shown.

SMILES	DNMT1 inh	STEP block	SUMO1 PPI mod	Scp1 inh	LMPTP block	NadD inh	NadD conf
CCCCc1ccc(NC(=O)C2CCN(S(C)(=O)=O)CC2)cc1	4	1	2	1	3	-4	.
CC(=O)N(CCc1cccc(C)c1)Cc1cc2ccc(C)cc2[nH]c1=O	0	-3	-6	0	1	0	.
O=C1C(Cc2ccccc2)Nc2ncnc(N3CCN(c4ccccc4)CC3)c2N1Cc1ccc(Cl)cc1 (stereo unspecified)	-6	0	2	10	2	41*	9
Cc1ccc(-c2cccc(C3CC=CC4C3C(=O)N(Cc3ccccc3)C4c3ccc4ccccc4c3)c2)cc1 (stereo unspecified)	15	5	-3	0	1	34*	4
CC(C)C(=O)N1CCN(c2ccc([N+](=O)[O-])c(NC(C)c3ccccc3)c2)CC1 (stereo unspecified)	-7	2	-20	-9	2	-1	.
O=C(Nc1nc2cc(Cl)ccc2s1)C1CCCN(S(=O)(=O)c2cccc3cccnc23)C1 (stereo unspecified)	-21	2	0	3	4	36*	11
COc1ccc2oc(=O)c(-c3csc(Nc4cccc(O)c4)n3)cc2c1	-27	-3	-13	-3	7	35*	59*
O=C(Nc1cccc(S(=O)(=O)NC2=NCCCCC2)c1)c1cc(-c2ccc(Cl)cc2)nc2ccccc12	-13	-2	-11	0	3	26*	32
Cn1c2ccccc2c2cc(/C=N/NC(=O)c3cc(O)ccc3O)ccc21	46	34	34	59*	43	49*	52*
CC(=O)C[C@H]1c2ccccc2S(=O)(=O)N1C1CCCCC1	-3	-1	-2	-2	0	-2	.
CCCCCC(=O)Nc1nc(C)c(-c2csc(Nc3cc(Cl)ccc3OC)n2)s1	-37	1	12	4	1	42*	38
O=C(CSc1ccc2nnc(-c3ccncc3)n2n1)Nc1ccc2c(c1)OCCO2	5	1	-1	0	0	-5	.
Cc1c(Cl)cccc1Nc1n[nH]c(=S)s1	1	1	6	2	2	32*	31
CCCOc1ccc(N)cc1N	-7	1	30	1	22	44*	-3
O=C1N/C(=N\N=C\c2cccnc2)SC1Cc1ccc(SC(F)F)cc1 (stereo unspecified)	-10	-5	1	-7	0	6	.
Cc1ccccc1C(=O)O/N=C(\N)c1cccc([N+](=O)[O-])c1	5	2	-25	-4	-1	-5	.
Cc1ccc(-c2[nH]c3cc(C(=O)NCCCn4ccnc4)ccc3c(=O)c2O)cc1	-9	5	-47	-14	51*	54*	19
O=C(Nc1cc(C(F)(F)F)ccc1Cl)c1cccc(N2C(=O)CCC2=O)c1	2	-2	1	1	0	-6	.
O=C(CSc1nc2ccc(NC(=O)CSc3nnnn3-c3ccccc3)cc2s1)Nc1ccccc1	50	4	0	-8	-1	39*	20
Cn1c(=O)n(Cc2ccccc2Cl)c(=O)c2c1[nH]c(=S)n2C	2	1	0	-2	25	39*	32
Cc1oc2c(cc(NS(=O)(=O)c3ccc4c5c(cccc35)C(=O)N4)c3ccccc32)c1C(=O)OC(C)C	-30	1	8	-25	2	30*	37*
Cc1nc2ncnn2c(N2CCN(C(=O)c3cccc(F)c3)CC2)c1Cc1ccccc1	-2	22	0	-4	-1	2	.
O=C1CCCN1CCCNS(=O)(=O)c1ccccc1	-1	0	3	-8	0	1	.
CCn1c(SCC(=O)Nc2ccc(N3CCOCC3)cc2)nnc1-c1ccco1	1	0	2	-1	-2	-1	.
O=C1C2C(c3cccc(/C=C/c4ccccc4)c3)CC=CC2C(c2ccc3ccccc3c2)N1Cc1ccccc1 (stereo unspecified)	15	4	1	-2	4	32*	8
SMILES	DNMT1 inh	STEP block	SUMO1 PPI mod	Scp1 inh	LMPTP block	NadD inh	NadD conf
O=C(N=Nc1c(O)[nH]c2ccccc12)c1ccccc1NS(=O)(=O)c1cccs1	-2	1	-1	-6	1	3	.
Clc1ccc(-c2ccc(/C=N/Nc3nncc(-c4ccccc4)n3)o2)cc1	4	0	-2	0	1	38*	13
Cc1ccc(C)c(NC(=O)COC(=O)c2ccc(S(=O)(=O)N3CCCCC3)cc2)c1	48	1	5	0	0	31*	0
CNS(=O)(=O)c1cc(NC(=O)CCCNC(=O)c2ccc(Cl)cc2)ccc1C	-1	-3	1	-4	0	5	.
O=C(O)C1CC=CCC1C(=O)N1CCN(c2nc(-c3ccccc3Cl)c3cc(Br)ccc3n2)CC1 (stereo unspecified)	20	0	-6	3	3	36*	28
O=C(CSC(=S)N1CCN(c2ccccc2)CC1)Nc1nc(-c2ccccc2)c(-c2ccccc2)o1	32	11	0	-1	1	35*	2
CC(=O)N(CC(=O)O)c1ccccc1	0	3	4	-5	-1	0	.
Nc1c(C(=O)N/N=C/c2ccccc2Cl)oc2nc(-c3ccccc3)cc(-c3ccco3)c12	-7	-2	-12	-2	2	31*	-4
CN(c1ccc(C(=O)NCc2cccs2)cc1)S(=O)(=O)c1ccccc1	-3	3	9	-6	1	1	.
O=C1/C(=C/c2ccccc2)N=C(N2CCOCC2)N1c1cccc(Cl)c1	-2	2	-12	-7	0	1	.
CCOc1ccc(N2C(=O)/C(=C\c3ccc(O)c(OC)c3)S(=O)(=O)C2c2cccc([N+](=O)[O-])c2)cc1 (stereo unspecified)	-5	-2	-31	-31	3	43*	62*
Cc1ccc(NC(=O)CC2Nc3ccccc3NC2=O)cc1Cl (stereo unspecified)	-9	-3	-6	3	-1	31*	14

High-throughput results from PubChem.
